# Screens (PubChem BioAssay)
# A selection: hits, their analogues and other compounds. The true share with any hit is near 3.1%.
# PAFAH2 FP inh = inhibitors of human PAFAH2. Q99487. recombinant PAFAH2, FP-rhodamine activity probe, fluorescence polarization. inhibition, % at 3.39 µM. 340,000 tested, 0.99% active. AID 492956;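 active = inhibition above the mean over all tested compounds plus 3 SD, cut at about 30% in these data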;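 also: inhibitors block probe labeling of enzyme so polarization drops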
# PAFAH1B2 inh = PAFAH1B2 (human) inhibition; recombinant PAFAH1B2, FP-rhodamine activity probe, fluorescence polarization; 340,000 tested, 1.2% active; inhibition, % at 3.39 µM;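 active = inhibition above the mean of all tested compounds plus 3 SD, cut at about 24% in these data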
# PAFAH1B3 inh = inhibitors of human PAFAH1B3. inhibition, % at 3.39 µM. AID 492972. 340,000 tested, 0.28% active. recombinant PAFAH1B3, FP-rhodamine probe, fluorescence polarization;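 active = inhibition above the screen-wide average of all tested compounds plus 3 SD, cut at about 25% in these data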
# pPAFAH FP inh = pPAFAH (human) enzyme inhibition | inhibition, % at 3.39 µM | recombinant pPAFAH, FP-rhodamine probe fluorescence polarization | Q13093 | 330,000 tested, 1.5% active;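 active = inhibition above the mean inhibition across the screen plus 3 SD, cut at about 25% in these data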;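 also: inhibitors block binding of the rhodamine activity-based probe so polarization drops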
# Target sequence (Q13093 whole entry, looked up): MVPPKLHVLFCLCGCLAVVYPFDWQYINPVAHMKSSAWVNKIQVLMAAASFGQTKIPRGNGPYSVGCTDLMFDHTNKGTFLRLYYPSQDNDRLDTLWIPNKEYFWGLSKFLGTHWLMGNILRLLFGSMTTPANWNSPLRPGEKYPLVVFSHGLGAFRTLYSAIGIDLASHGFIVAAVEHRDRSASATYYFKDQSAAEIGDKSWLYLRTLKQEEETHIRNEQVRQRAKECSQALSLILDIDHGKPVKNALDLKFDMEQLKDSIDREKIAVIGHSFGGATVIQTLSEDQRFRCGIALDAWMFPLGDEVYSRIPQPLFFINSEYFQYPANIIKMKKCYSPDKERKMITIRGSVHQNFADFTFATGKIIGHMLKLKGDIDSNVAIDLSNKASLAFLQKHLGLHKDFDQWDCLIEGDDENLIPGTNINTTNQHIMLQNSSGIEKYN
# Apaf-1 inh = human Apaf-1 inhibition; 330,000 tested, 0.71% active; reconstituted apoptosome caspase-3 activity, DEVD-Rh110 fluorescence; inhibition, % at 20 µM; active = inhibition of at least 40% at 20 µM
#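 Assay system – apoptosome proteins · Medium – Hepes buffer, pH 7.5 · Also added – cytochrome c with DEVD-Rh110 · Timing – 30 min compound preincubation, 50 min activation, room temperature · Detection – Rh110 fluorescence, excitation 480 nm, emission 540 nm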
# PAFAH2 FP conf = PAFAH2 (human) inhibition, confirmed; shares compounds with PAFAH2 FP inh; recombinant PAFAH2, FP-rhodamine activity probe, fluorescence polarization; inhibition, % at 3.39 µM; 2,300 tested, 65% active;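 active = mean inhibition over three repeats above a set limit taken from the earlier primary screen, cut at about 30% in these data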;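 also: inhibitor blocks binding of rhodamine activity probe so polarization falls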
# Hits are given with their value; n = inactive; x = no result shown; ! = a repeat was not active.
SMILES,PAFAH2 FP inh,PAFAH1B2 inh,PAFAH1B3 inh,pPAFAH FP inh,Apaf-1 inh,PAFAH2 FP conf
O=c1c2c(nc3nc(COc4ccccc4)[nH]n13)CCC2,61.4,n,n,n,n,55.8
Cc1ccc(NC(=O)COC(=O)c2ccn(C)n2)cc1,67.6,n,n,n,n,63.0
CCOC(=O)c1c(N)sc(C(O)(C(F)(F)F)C(F)(F)F)c1-c1ccccc1,n,n,n,n,n,x
CCC(=O)N1CCc2cc(S(=O)(=O)NC(Cc3ccccc3)C(=O)NC3CCCCC3)ccc21 (stereo not drawn),n,n,n,x,x,x
CSCCC(NC(=O)c1ccc([N+](=O)[O-])cc1Cl)C(=O)OCC(=O)NC1CCCC(C)C1C (stereo not drawn),33.5,n,n,n,n,n
CC1CCCCC1NC(=O)COC(=O)/C=C/c1ccc2c(c1)OCO2 (stereo not drawn),78.7,n,n,n,n,84.0
N/C(=N\OC(=O)c1ccc2ccccc2c1)c1ccccc1Cl,n,n,n,n,n,x
CCC1(c2ccc(OC)cc2)NC(=O)N(CC(=O)NC2CCCCC2C)C1=O (stereo not drawn),n,n,n,n,n,x
CCC1CCc2sc(C(=O)NCc3ccccn3)cc2C1 (stereo not drawn),n,n,n,n,n,x
COc1cc(C(=O)OCC(=O)Nc2cccc(S(=O)(=O)N3CCCC3)c2)ccc1OCC(C)C,45,n,n,n,n,45
COc1ccc(C/C(N)=N/OC(=O)c2cccs2)cc1,47,n,n,n,n,38
CCOc1cccc(/C=N/NC(=S)Nc2ccccc2[N+](=O)[O-])c1O,45,n,n,n,n,n
COc1ccc(/C=C/C(=O)OCC(=O)NC2CCCC2)cc1,83.5,n,n,n,n,85.9
Cc1nc(C)c(C(=O)N2CCCC(C(=O)c3ccc(Cl)cc3C)C2)s1 (stereo not drawn),n,n,n,n,n,x
CC1(C)CC(=O)C=C(c2ccc(F)nc2)C1,n,n,n,n,n,x
COc1ccccc1CNC(=O)COC(=O)CSc1ccc(C)c(C)c1,n,n,n,x,n,x
Cc1ccc(S(=O)(=O)N2CCC(C(=O)Nc3ccc(N4CCOCC4)cc3)CC2)cc1C,n,n,n,x,n,x
COc1cc(/C=C/C(=O)OCC(=O)Nc2ccc(Cl)cn2)ccc1O,64,n,n,n,n,66
COc1cccc(CC(=O)Nc2cc(S(=O)(=O)N3CCOCC3)ccc2OC)c1,39,n,n,x,n,n
O=C(COC(=O)c1cccs1)Nc1ccccc1[N+](=O)[O-],74.6,n,n,n,n,68.4
CC1CCCC(NC(=O)COC(=O)/C=C/c2ccco2)C1C (stereo not drawn),85.6,n,n,n,n,78.6
O=C(CCCc1c[nH]c2ccccc12)NCc1ccccc1C(F)(F)F,n,n,n,n,n,x
CC(=O)Nc1ccc(C(=O)OCc2ccc(Cl)c(Cl)c2)cc1,60.9,n,n,n,n,62.7
O=C(O/N=C1\CCS(=O)(=O)c2sccc21)c1ccccc1,73.3,n,n,n,n,71.5
O=C(COC(=O)c1c[nH]c2ccccc12)Nc1ccc([N+](=O)[O-])cc1,72.6,n,n,n,n,72.7
SMILES,PAFAH2 FP inh,PAFAH1B2 inh,PAFAH1B3 inh,pPAFAH FP inh,Apaf-1 inh,PAFAH2 FP conf
COc1cc(C(=O)OCC(=O)c2c[nH]c3ccccc23)ccc1OCC(=O)N1CCOCC1,34,n,n,n,n,n
Cc1cscc1NC(=O)/C=C/C(=O)O,x,x,x,n,n,x
Cc1ccccc1C(=O)NC1CCN(CC(=O)N2CCCCC2C)CC1 (stereo not drawn),n,n,n,n,n,x
N/C(Cc1ccc(Cl)cc1Cl)=N\OC(=O)c1cccs1,88,n,n,n,n,84
Cn1nccc1C(=O)OCC(=O)Nc1ccccc1,39.6,n,n,x,n,n
CCOc1cc(C(=O)OCC(=O)NC(C)c2ccccc2)ccc1OCC(=O)N1CCOCC1 (stereo not drawn),92,n,n,n,n,71
CC1CCCC(NC(=O)COC(=O)c2cccc(NS(=O)(=O)/C=C/c3ccccc3)c2)C1C (stereo not drawn),45.9,n,n,n,n,40.1
O=C(N=C1SC2CS(=O)(=O)CC2N1c1cccc(Cl)c1Cl)C1CC1 (stereo not drawn),n,n,n,n,n,x
O=C(CN1CCCCCC1)Nc1ccc(Oc2ccccc2)cc1,n,n,n,n,n,x
CCCCNC(=O)c1onc(CSc2cc(C)cc(C)c2)c1C(=O)O,38,n,n,n,n,n
Cn1ccc(C(=O)OCC(=O)Nc2ccccc2)n1,72.6,n,n,x,n,77.5
O=C(O)c1cc(-c2ccc(/C=C3\NC(=O)N(c4ccccc4)C3=O)o2)ccc1Cl,n,n,n,n,n,x
CCCCN(Cc1ccc(C(=O)N[C@H](C(=O)O)C(C)C)cc1)C(=O)C(c1ccccc1)c1ccccc1,n,n,n,n,n,x
N/C(CC(=O)Nc1ccc(F)cc1F)=N\OC(=O)c1cccs1,41,n,n,n,n,n
CN=c1sc(C(=O)Nc2ccccc2)c(C)n1C,n,n,n,n,n,x
COc1cc(N)c(Cl)cc1C(=O)OCC(=O)N1CCc2ccccc21,33,n,n,n,n,n
COc1ccc(Cl)cc1NC(=O)NN1CCN(C)CC1,n,n,n,n,n,x
COc1ccc(N2C(=O)C3[C@@H](C2=O)C2(Cl)C(Cl)=C(Cl)C3(Cl)C2(OC)OC)cc1 (stereo partly drawn),33,n,n,n,n,31
CCN(c1ccc(NC(=O)COC(=O)c2cccs2)cc1)C(C)C,30,n,n,n,n,n
COc1cccc(/C=C/C(=O)OCC(=O)NCc2ccc3c(c2)OCO3)c1,35.2,n,n,n,n,n
COc1cc(/C=N/NC(=O)C(Cc2c[nH]c3ccccc23)NC(=O)OCC(C)C)cc([N+](=O)[O-])c1OCc1ccccc1 (stereo not drawn),n,n,n,n,n,x
Cc1cccc(N2NC(=O)/C(=C/c3ccc(-c4ccc(Cl)c(C(=O)O)c4)o3)C2=O)c1,32.4,n,n,x,x,n
O=C(OCC1CCC=CO1)C1CCC=CO1 (stereo not drawn),n,n,n,x,x,x
COc1cc(CO)c(OC)c([N+](=O)[O-])c1,n,n,n,n,n,x
CC1(C)NC(=O)N(CC(=O)Nc2ccc(-n3cnnn3)cc2)C1=O,n,n,n,n,n,x
Cc1c(-c2ccccc2)cnc2c(C)cccc12,n,n,n,n,n,x
Cc1cc(OCCCCn2ccnc2)cc(C)c1Cl,n,n,n,n,n,x
